From ChEMBL document CHEMBL4627265, “Optimization of 8-oxoadenines with toll-like-receptor 7 and 8 activity” (Bioorg Med Chem Lett, 2020)
pEC50: −log10 of the molar value. The source made the active and inactive calls. The rule behind the calls is not given here.

Assays:
Format in all cases: cell-based
Toll-like receptor 7 = molecular target: T1, Toll-like receptor 7 (Homo sapiens, UniProt Q9NYK1); assay: Agonist activity at human TLR7 expressed in HEK293 cells assessed as induction of NFKappaB activity after 24 hrs by SEAP reporter gene assay
T1 sequence (Q9NYK1 whole entry): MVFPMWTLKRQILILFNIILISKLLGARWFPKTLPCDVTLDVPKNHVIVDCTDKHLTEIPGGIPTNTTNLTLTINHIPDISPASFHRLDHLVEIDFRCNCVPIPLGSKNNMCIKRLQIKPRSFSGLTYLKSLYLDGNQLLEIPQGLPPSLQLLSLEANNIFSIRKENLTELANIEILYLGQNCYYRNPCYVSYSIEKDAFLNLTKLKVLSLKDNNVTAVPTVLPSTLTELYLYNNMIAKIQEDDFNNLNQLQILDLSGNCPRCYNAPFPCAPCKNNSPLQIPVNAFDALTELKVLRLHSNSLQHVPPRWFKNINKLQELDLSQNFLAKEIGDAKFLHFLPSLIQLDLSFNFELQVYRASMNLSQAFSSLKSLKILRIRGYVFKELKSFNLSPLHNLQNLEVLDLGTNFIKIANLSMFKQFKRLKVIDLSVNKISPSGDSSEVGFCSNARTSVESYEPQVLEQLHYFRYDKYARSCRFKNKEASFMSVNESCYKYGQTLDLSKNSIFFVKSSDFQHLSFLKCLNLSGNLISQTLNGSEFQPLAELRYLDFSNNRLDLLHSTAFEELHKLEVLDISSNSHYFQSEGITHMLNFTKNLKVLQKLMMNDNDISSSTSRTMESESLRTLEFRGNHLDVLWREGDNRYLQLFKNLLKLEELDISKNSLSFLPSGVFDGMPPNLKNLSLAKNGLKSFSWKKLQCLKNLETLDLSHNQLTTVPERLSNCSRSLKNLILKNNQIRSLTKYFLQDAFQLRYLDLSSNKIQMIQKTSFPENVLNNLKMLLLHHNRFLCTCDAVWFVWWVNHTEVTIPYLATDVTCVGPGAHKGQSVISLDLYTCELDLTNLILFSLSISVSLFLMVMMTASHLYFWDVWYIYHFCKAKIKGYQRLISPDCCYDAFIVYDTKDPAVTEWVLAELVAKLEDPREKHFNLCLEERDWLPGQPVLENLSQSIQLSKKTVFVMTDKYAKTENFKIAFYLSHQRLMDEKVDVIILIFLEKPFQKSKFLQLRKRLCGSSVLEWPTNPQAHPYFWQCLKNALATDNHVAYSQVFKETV
Method in brief: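 HEK293 cells stably transfected with hTLR7 or hTLR8 plus an NFκB-driven SEAP reporter, treated 24 h with compound over a μM range; SEAP secretion read out. EC50 as mean ± SD of three (TLR7) or four (TLR8) independent experiments.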

[1] = molecular target: TLR7 and TLR8 (Homo sapiens) (UniProt Q9NYK1+Q9NR97); assay: Agonist activity at TLR7/TLR8 in human PBMC assessed as IFN alpha level
Method in brief: (§1)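 IFNα secretion by hPBMCs across a μM dose range; MEC = lowest dose tested inducing cytokine, PC = dose giving highest level, PL = peak level at 10 μM. Data representative of one of three independent donors.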

[2] = molecular target: T2, Toll-like receptor 7 (Homo sapiens) (UniProt Q9NYK1); assay: Agonist activity at TLR7 in human PBMC assessed as IFNalpha stimulation at 10 uM; method in brief: as §1
T2 sequence (whole entry): T1 sequence (Q9NYK1 whole entry)

[3] = molecular target: T3, Toll-like receptor 8 (Homo sapiens) (UniProt Q9NR97); assay: Agonist activity at TLR8 in human PBMC assessed as TNFalpha level
T3 sequence (whole entry): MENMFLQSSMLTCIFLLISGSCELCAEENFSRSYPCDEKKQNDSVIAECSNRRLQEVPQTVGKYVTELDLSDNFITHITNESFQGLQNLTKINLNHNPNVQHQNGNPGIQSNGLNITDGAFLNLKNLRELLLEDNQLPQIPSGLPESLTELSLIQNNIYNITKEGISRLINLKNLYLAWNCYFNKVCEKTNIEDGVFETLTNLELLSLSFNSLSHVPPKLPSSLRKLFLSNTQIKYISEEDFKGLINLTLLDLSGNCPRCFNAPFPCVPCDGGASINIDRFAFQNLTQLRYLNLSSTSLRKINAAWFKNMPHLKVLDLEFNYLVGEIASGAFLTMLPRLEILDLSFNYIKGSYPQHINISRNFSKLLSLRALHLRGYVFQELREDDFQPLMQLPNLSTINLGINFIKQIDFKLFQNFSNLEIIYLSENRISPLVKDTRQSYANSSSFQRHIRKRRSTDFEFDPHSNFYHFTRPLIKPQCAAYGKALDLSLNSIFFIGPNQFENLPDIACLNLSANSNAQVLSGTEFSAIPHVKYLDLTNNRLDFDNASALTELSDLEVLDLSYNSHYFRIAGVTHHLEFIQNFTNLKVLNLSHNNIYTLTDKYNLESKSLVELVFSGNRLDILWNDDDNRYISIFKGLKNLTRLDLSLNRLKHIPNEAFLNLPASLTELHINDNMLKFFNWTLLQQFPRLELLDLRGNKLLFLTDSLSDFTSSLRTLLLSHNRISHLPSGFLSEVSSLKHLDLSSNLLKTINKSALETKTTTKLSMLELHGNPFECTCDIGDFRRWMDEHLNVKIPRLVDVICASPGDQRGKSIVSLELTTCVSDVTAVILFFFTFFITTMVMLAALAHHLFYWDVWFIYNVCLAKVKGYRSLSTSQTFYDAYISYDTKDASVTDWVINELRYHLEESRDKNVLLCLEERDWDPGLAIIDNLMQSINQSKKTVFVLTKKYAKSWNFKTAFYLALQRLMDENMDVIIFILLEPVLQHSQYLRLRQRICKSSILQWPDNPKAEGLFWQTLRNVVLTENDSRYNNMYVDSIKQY
Method in brief: (§2)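 TNFα secretion by hPBMCs across a μM dose range; MEC = lowest dose tested inducing cytokine, PC = dose giving highest level, PL = peak level at 10 μM. Data representative of one of three independent donors.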

[4] = molecular target: T3, Toll-like receptor 8 (Homo sapiens); assay: Agonist activity at TLR8 in human PBMC assessed as TNFalpha level at 10 uM; method in brief: as §2
[5] = molecular target: T2, Toll-like receptor 7 (Homo sapiens); assay: Agonist activity at TLR7 in human PBMC assessed as induction of plasmacytoid dendritic cell maturation by measuring CD86 level at 0.1 uM after 6 hrs by flow cytometry
Method in brief: (§3)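 hPBMCs stimulated 6 h at a single 0.1 μM dose; HLA-DR, MHC-I, CD80 and CD86 on mDCs and pDCs measured by flow cytometry, expressed as fold change versus unstimulated cells. Mean ± SD of three independent experiments in three different donors.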

[6] = molecular target: T2, Toll-like receptor 7 (Homo sapiens); assay: Agonist activity at TLR7 in human PBMC assessed as induction of plasmacytoid dendritic cell maturation by measuring CD80 level at 0.1 uM after 6 hrs by flow cytometry; method in brief: as §3
[7] = molecular target: T2, Toll-like receptor 7 (Homo sapiens); assay: Agonist activity at TLR7 in human PBMC assessed as induction of plasmacytoid dendritic cell maturation by measuring HLA-DR level at 0.1 uM after 6 hrs by flow cytometry; method in brief: as §3
[8] = molecular target: T2, Toll-like receptor 7 (Homo sapiens); assay: Agonist activity at TLR7 in human PBMC assessed as induction of plasmacytoid dendritic cell maturation by measuring MHC-1 level at 0.1 uM after 6 hrs by flow cytometry; method in brief: as §3
[9] = molecular target: Toll-like receptor 3 (Homo sapiens) (UniProt O15455); assay: Agonist activity at human TLR3 expressed in HEK293 cells by SEAP reporter gene assay
[10] = molecular target: T4, Toll-like receptor 9 (Homo sapiens) (UniProt Q9NR96); assay: Agonist activity at human TLR9 expressed in HEK293 cells by SEAP reporter gene assay
T4 sequence (whole entry): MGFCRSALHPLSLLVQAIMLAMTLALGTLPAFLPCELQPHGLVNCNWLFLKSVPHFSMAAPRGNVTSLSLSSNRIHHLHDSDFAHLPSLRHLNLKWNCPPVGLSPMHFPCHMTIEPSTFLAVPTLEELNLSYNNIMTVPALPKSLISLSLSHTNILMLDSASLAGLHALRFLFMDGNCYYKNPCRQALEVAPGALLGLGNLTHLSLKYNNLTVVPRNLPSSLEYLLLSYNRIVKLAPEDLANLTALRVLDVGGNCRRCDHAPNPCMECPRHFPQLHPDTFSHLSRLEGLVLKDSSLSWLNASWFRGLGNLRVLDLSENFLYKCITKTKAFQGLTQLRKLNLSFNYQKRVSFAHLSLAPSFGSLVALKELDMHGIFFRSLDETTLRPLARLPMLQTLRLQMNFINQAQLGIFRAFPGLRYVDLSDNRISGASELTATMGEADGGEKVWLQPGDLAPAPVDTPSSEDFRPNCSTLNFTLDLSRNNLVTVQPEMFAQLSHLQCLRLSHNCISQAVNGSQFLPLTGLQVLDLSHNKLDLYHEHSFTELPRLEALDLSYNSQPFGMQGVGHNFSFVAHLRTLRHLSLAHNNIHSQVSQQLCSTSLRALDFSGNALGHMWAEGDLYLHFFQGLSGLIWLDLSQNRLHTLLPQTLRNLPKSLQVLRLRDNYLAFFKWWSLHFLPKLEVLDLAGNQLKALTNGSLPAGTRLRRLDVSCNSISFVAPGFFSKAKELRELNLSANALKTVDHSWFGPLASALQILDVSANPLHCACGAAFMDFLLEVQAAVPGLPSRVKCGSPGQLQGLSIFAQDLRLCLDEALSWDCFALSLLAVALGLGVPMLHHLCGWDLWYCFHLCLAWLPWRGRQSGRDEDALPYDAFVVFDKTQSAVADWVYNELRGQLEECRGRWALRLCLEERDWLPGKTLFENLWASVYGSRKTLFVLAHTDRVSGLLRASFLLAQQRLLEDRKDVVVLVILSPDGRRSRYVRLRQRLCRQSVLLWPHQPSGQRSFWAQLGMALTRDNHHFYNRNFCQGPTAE

[11] = molecular target: T3, Toll-like receptor 8 (Homo sapiens); assay: Agonist activity at TLR8 in human PBMC assessed as induction of myeloid dendritic cell maturation by measuring HLA-DR level at 0.1 uM after 6 hrs by flow cytometry; method in brief: as §3
[12] = molecular target: T3, Toll-like receptor 8 (Homo sapiens); assay: Agonist activity at TLR8 in human PBMC assessed as induction of myeloid dendritic cell maturation by measuring CD86 level at 0.1 uM after 6 hrs by flow cytometry; method in brief: as §3
[13] = molecular target: T2, Toll-like receptor 7 (Homo sapiens); assay: Agonist activity at TLR7 in human PBMC assessed as induction of plasmacytoid dendritic cell maturation by measuring increase in MHC-1 level at 0.1 uM after 6 hrs by flow cytometry relative to control; method in brief: as §3
[14] = molecular target: T2, Toll-like receptor 7 (Homo sapiens); assay: Agonist activity at TLR7 in human PBMC assessed as induction of plasmacytoid dendritic cell maturation by measuring increase in HLA-DR level at 0.1 uM after 6 hrs by flow cytometry relative to control; method in brief: as §3
[15] = molecular target: T2, Toll-like receptor 7 (Homo sapiens); assay: Agonist activity at TLR7 in human PBMC assessed as induction of plasmacytoid dendritic cell maturation by measuring increase in CD86 level at 0.1 uM after 6 hrs by flow cytometry relative to control; method in brief: as §3
[16] = molecular target: T3, Toll-like receptor 8 (Homo sapiens); assay: Agonist activity at TLR8 in human PBMC assessed as induction of myeloid dendritic cell maturation by measuring increase in MHC-1 level at 0.1 uM after 6 hrs by flow cytometry relative to control; method in brief: as §3
[17] = molecular target: T3, Toll-like receptor 8 (Homo sapiens); assay: Agonist activity at TLR8 in human PBMC assessed as induction of myeloid dendritic cell maturation by measuring increase in CD86 level at 0.1 uM after 6 hrs by flow cytometry relative to control; method in brief: as §3

Toll-like receptor 3 (Homo sapiens), sequence (O15455 whole entry): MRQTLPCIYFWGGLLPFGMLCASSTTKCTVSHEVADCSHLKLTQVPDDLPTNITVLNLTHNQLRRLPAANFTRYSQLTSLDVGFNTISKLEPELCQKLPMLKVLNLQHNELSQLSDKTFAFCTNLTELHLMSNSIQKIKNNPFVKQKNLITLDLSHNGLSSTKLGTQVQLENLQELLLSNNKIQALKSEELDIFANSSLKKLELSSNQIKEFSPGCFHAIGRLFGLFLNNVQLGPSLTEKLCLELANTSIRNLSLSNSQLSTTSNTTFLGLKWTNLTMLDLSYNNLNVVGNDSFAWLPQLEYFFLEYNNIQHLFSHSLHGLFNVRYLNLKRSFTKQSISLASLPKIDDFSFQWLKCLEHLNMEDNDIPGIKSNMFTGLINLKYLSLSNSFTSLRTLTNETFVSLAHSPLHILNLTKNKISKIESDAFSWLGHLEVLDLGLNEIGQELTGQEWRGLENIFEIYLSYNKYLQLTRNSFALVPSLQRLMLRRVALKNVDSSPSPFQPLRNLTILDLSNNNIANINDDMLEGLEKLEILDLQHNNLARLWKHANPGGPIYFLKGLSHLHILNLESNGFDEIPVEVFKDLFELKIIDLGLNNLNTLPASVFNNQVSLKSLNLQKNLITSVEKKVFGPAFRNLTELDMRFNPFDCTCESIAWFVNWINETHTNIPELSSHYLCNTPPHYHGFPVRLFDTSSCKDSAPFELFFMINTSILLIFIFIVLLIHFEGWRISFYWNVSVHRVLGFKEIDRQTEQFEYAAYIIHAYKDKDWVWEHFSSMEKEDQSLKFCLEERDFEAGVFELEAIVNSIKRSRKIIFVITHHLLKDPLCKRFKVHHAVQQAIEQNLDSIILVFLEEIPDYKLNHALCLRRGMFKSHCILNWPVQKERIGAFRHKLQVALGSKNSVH

Row | pEC50 (Toll-like receptor 7) | ECmax [1] | MEC [1] | Activity [2] | MEC [3] | Activity [5] | Activity [6] | Activity [7] | Activity [8] | Activity [9] | Activity [10] | Activity [11] | Activity [12] | fold change (FC) [13] | fold change (FC) [14] | fold change (FC) [15] | fold change (FC) [16] | fold change (FC) [17] | Compound | Activity [4]
1 | < 3.30 | – | – | 2240 pg/mL | – | inactive | inactive | inactive | inactive | inactive | inactive | – | – | – | – | – | – | – | COCCOc1nc(N)c2[nH]c(=O)n(CC3CCNCC3)c2n1 | –
2 | 4.64 | 0.4 µM | 0.4 µM | 4730 pg/mL | 10 µM | inactive | inactive | – | – | – | – | inactive | inactive | 1.5 to 1.7 | 1.5 to 1.7 | 1.7 to 2.3 | – | – | CCCCOc1nc(N)c2[nH]c(=O)n(CC3CCN(CCO)CC3)c2n1 | 2740 pg/mL
3 | – | 10 µM | 0.08 µM | 1410 pg/mL | 2 µM | – | – | – | – | – | – | – | – | – | – | – | 1.4 | 1.9 | CCOCc1nc2c(N)nc3ccccc3c2n1CC(C)(C)O | –

The next lines start with the compound.

Row | Compound | pEC50 (Toll-like receptor 7) | ECmax [1] | MEC [1] | Activity [2] | MEC [3] | Activity [5] | Activity [6] | Activity [7] | Activity [8] | Activity [9] | Activity [10] | Activity [11] | Activity [12] | fold change (FC) [13] | fold change (FC) [14] | fold change (FC) [15] | fold change (FC) [16] | fold change (FC) [17] | Activity [4]
4 | COCCOc1nc(N)c2[nH]c(=O)n(Cc3ccccc3)c2n1 | 5.93 | 0.08 µM | 0.08 µM | 1440 pg/mL | 2 µM | – | – | – | – | – | – | – | – | – | – | – | – | – | 1660 pg/mL
5 | CCCCOc1nc(N)c2[nH]c(=O)n(CCCCCC3CCNCC3)c2n1 | 6.35 | – | – | 4680 pg/mL | – | – | – | – | – | – | – | – | – | 1.7 to 2.3 | 1.7 to 2.3 | – | – | – | –
6 | CCCCOc1nc(N)c2[nH]c(=O)n(CC3CCNCC3)c2n1 | 4.70 | – | – | 5900 pg/mL | – | – | – | – | – | inactive | inactive | – | – | 1.2 to 2.4 | 1.2 to 2.4 | 1.4 | – | – | –
